The species named for series [1] is Homo sapiens. Kind of series: Activity of human recombinant carbonic anhydrase 7 C183S/C217S mutant.
For series [2], the species on record is Homo sapiens. In words: Ratio of Kcat to Km for human recombinant carbonic anhydrase 7 C183S/C217S mutant.
Series [3] in a line: Inhibition of human recombinant carbonic anhydrase 7 C183S/C217S mutant using carbon-dioxide as substrate preincubated for 10 mins prior to substrate addition by […]. Put shortly: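 Stopped-flow CO2 hydration by Khalifah's method: 0.2 mM phenol red read at 557 nm, 10 mM HEPES pH 7.5, 0.1 M Na2SO4, CO2 1.7–17 mM, initial rates over 10–100 s. Enzyme preincubated 10 min at room temperature with at least 7 inhibitor concentrations, from 10 mM DMSO-water stock diluted down to 1 nM. Triplicates; Ki by non-linear least-squares fitting.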
(In general: A flow cytometer gives signals particle by particle.)

Series [4] is described as follows: Inhibition of human recombinant carbonic anhydrase 7 C183S/C217S mutant hydrolysis activity using 4-nitrophenyl acetate as substrate preincubated for 10 mins prior to substrate addition by […]. Put shortly: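 Esterase assay with 4-nitrophenyl acetate dissolved in acetonitrile (final MeCN 5%). Buffer: 10 mM HEPES/10 mM Tris pH 7.4 with 0.1 M Na2SO4; enzyme 0.10–5.0 µM. […] Spontaneous hydrolysis subtracted.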

Series [5] can be described thus: Inhibition of human recombinant carbonic anhydrase 7 C183S/C217S mutant phosphatase activity using 4-nitrophenyl phosphate as substrate preincubated for 10 mins prior to substrate addition by […]. The procedure, abridged:
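Phosphatase assay with 4-nitrophenyl phosphate at 0.08–5 mM, 25 °C, 4-nitrophenol release read at 405 nm. Buffer: 10 mM HEPES/10 mM Tris pH 7.4 with 0.1 M Na2SO4. Spontaneous hydrolysis subtracted.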

Substrate in series [6]: CC(=O)Oc1ccc([N+](=O)[O-])cc1
Kind of series: (§1) Activity of human recombinant carbonic anhydrase 3.

Substrate in series [7]: O=[N+]([O-])c1ccc(OP(=O)(O)O)cc1
The series is described as §1.

Substrate in series [8]: CC(=O)Oc1ccc([N+](=O)[O-])cc1
Kind of series: (§2) Ratio of Kcat to Km for human recombinant carbonic anhydrase 3.

Substrate in series [9]: O=[N+]([O-])c1ccc(OP(=O)(O)O)cc1
The description is as §2.

Substrate in series [10]: CC(=O)Oc1ccc([N+](=O)[O-])cc1
Kind of series: (§3) Activity of human recombinant carbonic anhydrase 7.

Substrate in series [11]: O=[N+]([O-])c1ccc(OP(=O)(O)O)cc1
The description is as §3.

Substrate in series [12]: CC(=O)Oc1ccc([N+](=O)[O-])cc1
In words: (§4) Activity of S-glutathionylated form of human recombinant carbonic anhydrase 7.

Substrate in series [13]: O=[N+]([O-])c1ccc(OP(=O)(O)O)cc1
The description is as §4.

Substrate in series [14]: O=[N+]([O-])c1ccc(OP(=O)(O)O)cc1
In words: Ratio of Kcat to Km for human recombinant carbonic anhydrase 7.

Substrate in series [15]: O=[N+]([O-])c1ccc(OP(=O)(O)O)cc1
Kind of series: Ratio of Kcat to Km for S-glutathionylated form of human recombinant carbonic anhydrase 7.

A word on the Km: it is the concentration of substrate that gives half-maximal velocity. Broadly, the Ki is a dissociation constant, usually derived from enzyme kinetics or from competition with a known ligand. By IC50 is commonly meant the point on the concentration scale where inhibition reaches its midpoint.

On to `O=[N+]([O-])c1ccc(OP(=O)(O)O)cc1`, for which the Km in series [1] is 2210 µM. In addition, the kcat/Km in series [2] was found to be 3.03 ×10⁴ /M/s.
As to `CC(=O)Nc1nnc(S(N)(=O)=O)s1` [ACETAZOLAMIDE], the Ki in series [3] came out at 3 nM. Further, the IC50 in series [4] stood at 170 nM; in series [5], 2910 nM.
As to `CC(=O)Oc1ccc([N+](=O)[O-])cc1`, the Km in series [1] is 1060 µM.

B1: Carbonic anhydrase 3 (Homo sapiens), P07451 (protein)
chain: MAKEWGYASHNGPDHWHELFPNAKGENQSPVELHTKDIRHDPSLQPWSVSYDGGSAKTILNNGKTCRVVFDDTYDRSMLRGGPLPGPYRLRQFHLHWGSSDDHGSEHTVDGVKYAAELHLVHWNPKYNTFKEALKQRDGIAVIGIFLKIGHENGEFQIFLDALDKIKTKGKEAPFTKFDPSCLFPACRDYWTYQGSFTTPPCEECIVWLLLKEPMTVSSDQMAKLRSLLSSAENEPPVPLVSNWRPPQPINNRVVRASFK
As for B1, the Km worked out at 1230 µM in series [6] and 1340 µM in series [7]. Besides, the kcat/Km was 139 M⁻¹ s⁻¹ in series [8] and 45.3 M⁻¹ s⁻¹ in series [9].

B2: Carbonic anhydrase 7 (Homo sapiens), P43166 (protein)
chain: MTGHHGWGYGQDDGPSHWHKLYPIAQGDRQSPINIISSQAVYSPSLQPLELSYEACMSLSITNNGHSVQVDFNDSDDRTVVTGGPLEGPYRLKQFHFHWGKKHDVGSEHTVDGKSFPSELHLVHWNAKKYSTFGEAASAPDGLAVVGVFLETGDEHPSMNRLTDALYMVRFKGTKAQFSCFNPKCLLPASRHYWTYPGSLTTPPLSESVTWIVLREPICISERQMGKFRSLLFTSEDDERIHMVNNFRPPQPLKGRVVKASFRA
For the molecule B2, the Michaelis-Menten constant (Km) in series [10] is 750 µM; in [11], 1430 µM; in series [12], 500 µM; in series [13], 970 µM. Also, the results for the kcat/Km in series [14] and in series [15] were 2.89 ×10⁴ /M/s and 3.04 ×10⁴ /M/s, respectively.
